According to publication PMC11604526 (Cell Reports Medicine, 2024):
Square brackets hold non-standard residues; d marks the D form. Ends that are not written are not given here. Dmt = Cc1cc(O)cc(C)c1C[C@H](N)C(=O)O; Cha = N[C@@H](CC1CCCCC1)C(=O)O

Columns and labels:
[1] = system: extracellular GABA ([GABA]o); assay: Extracellular GABA in peri-infarct cortex; type: in vivo, mouse; conditions: microinjection 0.2 pmol/d days 5-7 after stroke; day 8 after stroke; microdialysis; n = 6
Method in brief: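 A CMA7 microdialysis probe was placed in peri-infarct cortex (AP 0, ML −0.65, DV −1.5 mm from bregma). It was perfused at 1 μL/min with bicarbonate-buffered saline containing 10 mM glucose. Dialysate was collected in 20-min fractions over 2 h, and the second fraction was analysed. GABA was measured by ELISA (activator, 37°C for 15 min in the dark, stop solution, A450).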

Synt1A-SNAP-25 complex = assay: Co-IP of Synt1A-SNAP-25 complex in peri-infarct cortex; type: in vivo, mouse; conditions: microinjection 0.2 pmol/d days 5-7 after stroke; day 8; n = 5
Method in brief: (§1)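 Photothrombotic stroke was induced with rose bengal. Peptide was infused into the peri-infarct cortex through a 33-gauge injector in a guide cannula implanted in the infarct core (AP 0, ML −1.5, DV −1.0 mm from bregma). Dissected tissue was lysed 30 min in ice-cold RIPA and spun at 12,000 ×g for 15 min at 4°C. Lysates were precleared 1 h at 4°C with protein G magnetic beads before co-IP.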

Synt1A-VAMP-2 complex = assay: Co-IP of Synt1A-VAMP-2 complex in peri-infarct cortex; type: in vivo, mouse; conditions: microinjection 0.2 pmol/d days 5-7 after stroke; day 8; n = 5
Method in brief: as §1

[2] = system: layer 5 peri-infarct pyramidal neurons; assay: Whole-cell recordings in acute brain slices from treated mice; type: in vivo, mouse
GAT-1 [3] = assay: GAT-1 level and membrane fraction; type: cell-based; conditions: 100 nM; compared with Tat-Synt1A251-265mut; n = 5
Method in brief: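 HEK293 cells lentivirally expressing GAT-1-EGFP were exposed to peptide at 100 nM. Cells were permeabilised in Extraction Buffer 1 and spun at 1000 ×g for 5 min to split cytosol from membranes. Integral membrane proteins were extracted from the pellet in Extraction Buffer 2B and taken straight to western blot. β-Actin, a cytosolic marker, served to check membrane-fraction purity.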

[4] = system: mice with photothrombotic stroke; assay: Motor function; type: in vivo, mouse
Method in brief: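 Photothrombotic stroke was induced with rose bengal, holding body temperature at 37 ± 0.5°C. For grid walking, each mouse walked freely for 5 min on a wire grid 50 cm high. For the cylinder task, mice explored a clear cylinder (15 cm tall, 10 cm diameter) for 5 min, and only rears with both forelimbs clearly visible were timed. Tests ran 7 days before stroke and at set days after stroke.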

[5] = system: midline-crossing BDA+ fibers, C7 spinal cord; assay: BDA tract tracing, axonal sprouting; type: in vivo, mouse; conditions: treatment days 5-11 after stroke; BDA day 34, staining day 48; n = 6
Method in brief: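 Contralateral cortex injected at two sites with 10% biotinylated dextran amine on day 34 after stroke. Fourteen days later, mice were transcardially perfused with ice-cold saline, then 4% PFA. Transverse cervical spinal cord and coronal brain sections were cut at 40 μm. BDA+ axons were labelled with streptavidin-Cy3 (1:500). Analysis was blinded.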

peri-infarct cortex = assay: In vivo LFP and spike recording in peri-infarct cortex; parameters: species or system mouse; conditions: infused days 5-11 after stroke; recorded day 12
Method in brief: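 Spike-firing time histograms were built by counting spikes in sequential 1 s bins. Movement-related change was expressed as ((firing events during movement − firing events during stillness)/firing events during stillness) × 100.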

GAT-1 [6] = assay: 3H-GABA uptake in HEK293 cells overexpressing GAT-1; type: cell-based; conditions: 100 nM; compared with Tat-Synt1A251-265mut (100 nM); n = 5
Method in brief: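 HEK293 cells were kept in MEM with 10% FBS and transduced with lentiviral GAT-1-EGFP. These GAT-1-overexpressing cells were incubated with peptide (100 nM), or with the mutant control peptide at the same concentration, before 3H-GABA uptake was measured.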

[7] = system: SNARE complex (Synt1A, SNAP-25, VAMP-2); assay: SNARE complex and monomer levels in synaptosomes; type: in vivo, mouse; conditions: 0.2 pmol/d days 5-7 after stroke, day 8
Method in brief: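 Peri-infarct tissue was homogenised at 4°C in 320 mM sucrose, 1 mM NaHCO3, 1 mM MgCl2 and 0.5 mM CaCl2. The homogenate was spun at 500 ×g for 2 min, and the supernatant at 10,100 ×g for 10 min. The pellet was resuspended in 0.32 M sucrose, layered on 0.8 M sucrose and spun at 9100 ×g for 15 min. The 0.8 M fraction was pelleted at 12,000 ×g for 15 min and taken up in SDS lysis buffer.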

GAT-1-Synt1A interaction = GAT-1-Synt1A interaction (Mus musculus, UniProt P31648); assay: Synt1A-GAT-1 uncoupling activities of ZLQ series of compounds; conditions: Figures S4A/S4B; n = 3
GAT-1 and Synt1A = GAT-1 and Synt1A total levels and membrane fractions in cultured neurons; type: cell-based, mouse; conditions: GSNO 50 μM for 6 h; n = 5
Method in brief: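 Primary cortical neurons from E16 mice were grown on poly-L-ornithine in Neurobasal with 2% B27. For membrane fractions, cells were permeabilized in extraction buffer 1 and spun at 1000 ×g for 5 min; the pellet was resuspended in buffer 2B to extract integral membrane proteins. β-Actin was checked to confirm fraction purity. Western blots used anti-GAT-1 and anti-syntaxin1A (both 1:4000) and anti-Na+-K+-ATPase (1:1000).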

[8] = 0.2 pmol/d days 5-7 after stroke, recorded day 8
[9] = compared with Tat-Synt1A251-265mut-treated mice
[10] = compared with sham and Tat-Synt1A251-265mut-treated mice with stroke

Compound: Tat-TKKAVKYQSKARRKK [Tat-Synt1A251-265]
- stroke-induced increase in [GABA]o in the peri-infarct cortex [1]: reversed stroke-induced increase in [GABA]o
- stroke-induced decrease in Synt1A-SNAP-25 complex (Synt1A-SNAP-25 complex): reversed stroke-induced decreases
- stroke-induced decrease in Synt1A-VAMP-2 complex (Synt1A-VAMP-2 complex): reversed stroke-induced decreases
- mEPSCs, sham-operated mice ([2]; 0.2 pmol/d): had no effect on sham-operated mice
- mIPSCs, sham-operated mice ([2]; 0.2 pmol/d): had no effect on sham-operated mice
- tonic GABA currents (Itonic), sham-operated mice ([2]; 0.2 pmol/d days 5-7, recorded day 8): had no effect on sham-operated mice
- effect of stroke on Itonic, GAT-1 CKO mice with stroke [2, 8]: rather than that in GAT-1 CKO mice with stroke
- effect of stroke on Itonic, WT mice with stroke [2, 8]: reversed the effect of stroke on Itonic
- mEPSC frequency, mice with stroke ([2]; 0.2 pmol/d, day 8 after stroke): reversed stroke-induced decrease in mEPSC frequency
- mIPSC frequency, mice with stroke ([2]; 0.2 pmol/d, day 8 after stroke): reversed the stroke-induced decrease in mIPSC frequency
- sEPSC amplitude, mice with stroke [2, 9]: but not amplitude
- sEPSC frequency, mice with stroke [2, 9]: significantly increased sEPSC frequency
- sIPSC amplitude, mice with stroke [2, 10]: but not amplitude
- sIPSC frequency, mice with stroke [2, 10]: significantly increased sIPSC frequency
- sEPSCs, sham-operated mice ([2]; mouse, in vivo): had no effect on sEPSCs
- sIPSCs, sham-operated mice ([2]; mouse, in vivo): had no effect on sIPSCs of sham-operated mice
- expression of GAT-1, HEK293 cells overexpressing GAT-1 (GAT-1 [3]): did not affect
- membrane distribution of GAT-1, HEK293 cells overexpressing GAT-1 (GAT-1 [3]): did not affect
- motor functions of sham-operated mice ([4]; peptide microinjection, sham-operated mice): had no effect on motor functions of sham-operated mice
- number of BDA+ fibers crossing the midline into the denervated spinal cord at the C7 level [5]: significantly increased the number of BDA^+ fibers crossing the midline
- LFP power in delta (1-3 Hz) and theta (4-12 Hz) oscillations (peri-infarct cortex): significantly enhanced
- effects on cortical oscillations in GAT-1 CKO mice (peri-infarct cortex): disappeared in GAT-1 CKO mice
- movement-related spike firing rates, WT mice (peri-infarct cortex): reversed stroke-induced decrease in spike firing rates
- 3H-GABA uptake, HEK293 cells overexpressing GAT-1 (GAT-1 [6]): did not affect
- Synt1A, SNAP-25, or VAMP-2 monomer (synaptosomes) [7]: did not affect
- stroke-induced decreases in SNARE complexes (synaptosomes) ([7]; n = 5-6): reversed stroke-induced decreases in SNARE complexes

Compound: [dR][Dmt][Cha][dK][dR]-NH2 (N-terminus assumed; SMILES Cc1cc(O)cc(C)c1C[C@H](NC(=O)[C@H](N)CCCNC(=N)N)C(=O)N[C@@H](CC1CCCCC1)C(=O)N[C@H](CCCCN)C(=O)N[C@H](CCCNC(=N)N)C(N)=O) [ZLQ-3]
- impairment of motor functions, intranasal 5 mg/kg ([4]; 5 mg/kg intranasally days 5-11 after stroke, test day 12): attenuated the impairment of motor functions
- GAT-1-Synt1A uncoupling activity among the ZLQ series (GAT-1-Synt1A interaction): most potent GAT-1-Synt1A uncoupling activity

Compound: N[C@@H](CCC(=O)N[C@@H](CSN=O)C(=O)NCC(=O)O)C(=O)O [GSNO]
- membrane contents of GAT-1 and Synt1A in cultured neurons (GAT-1 and Synt1A): significantly increased membrane contents of GAT-1 and Synt1A
- total levels of GAT-1 and Synt1A in cultured neurons (GAT-1 and Synt1A): had no effects on the total levels of GAT-1 and Synt1A
